ChEMBL document CHEMBL3244402, “Branched-chain analogues of luteinizing hormone-releasing hormone” (1978)
Calls of active or inactive are those of the source. No cut-off for these calls is given here. Square brackets hold non-standard residues; d marks the D form. Peptide text beside a SMILES is read from it. pGlu = O=C1CC[C@@H](C(=O)O)N1

Columns and labels:
Rattus norvegicus [1] = test: In vivo inhibition of LH-RH receptor in immature rat assessed as inhibition of LH-RH-stimulated luteinizing hormone release in serum at 300 ug, sc administered 4 hrs prior to LH-RH addition measured after 30 mins relative to vehicle-treated control; format: functional
How it was run: (§1)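 Immature male rats received 300 μg peptide sc in 20% propylene glycol-saline, or vehicle alone. Synthetic LH-RH (200 ng) or saline was injected at the same time or later, over a 4-h period. Blood was taken 30 min after LH-RH. Serum LH and FSH were measured by radioimmunoassay (double antibody for LH), and percent inhibition of serum gonadotropin was calculated.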

Rattus norvegicus [2] = test: In vivo inhibition of LH-RH receptor in immature rat assessed as inhibition of LH-RH-stimulated follicle-stimulating hormone release in serum at 300 ug, sc administered 1 hr prior to LH-RH addition measured after 30 mins relative to vehicle-treated control; format: functional; how it was run: as §1
Rattus norvegicus [3] = test: Antiovulatory activity in Sprague-Dawley rat at 1.5 mg, sc administered at 9 am on proestrous day relative to vehicle-treated control; format: functional
Rattus norvegicus [4] = test: Antiovulatory activity in Sprague-Dawley rat at 1 mg, sc administered at 12 pm on proestrous day relative to vehicle-treated control; format: functional
How it was run: (§2)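 Adult female SD rats (~200 g), 14 h light/10 h dark, with vaginal smears checked daily from 14 days after arrival. Only rats with at least two successive regular 4-day cycles were used. Peptide was given sc in propylene glycol-saline on the proestrous afternoon. Rats were killed the next day and oviducts inspected for ova. Read-out was % inhibition of ovulation and ova count (±SE) in ovulating rats.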

Rattus norvegicus [5] = test: In vivo inhibition of LH-RH receptor in immature rat assessed as inhibition of LH-RH-stimulated follicle-stimulating hormone release in serum at 300 ug, sc administered 4 hrs prior to LH-RH addition measured after 30 mins relative to vehicle-treated control; format: functional; how it was run: as §1
Rattus norvegicus [6] = test: In vivo inhibition of LH-RH receptor in immature rat assessed as inhibition of LH-RH-stimulated luteinizing hormone release in serum at 300 ug, sc administered 1 hr prior to LH-RH addition measured after 30 mins relative to vehicle-treated control; format: functional; how it was run: as §1
Rattus norvegicus [7] = test: In vivo inhibition of LH-RH receptor in immature rat assessed as inhibition of LH-RH-stimulated luteinizing hormone release in serum at 300 ug, sc administered 2 hrs prior to LH-RH addition measured after 30 mins relative to vehicle-treated control; format: functional; how it was run: as §1
Rattus norvegicus [8] = test: In vivo inhibition of LH-RH receptor in immature rat assessed as inhibition of LH-RH-stimulated luteinizing hormone release in serum at 300 ug, sc administered 0.5 hrs prior to LH-RH addition measured after 30 mins relative to vehicle-treated control; format: functional; how it was run: as §1
Rattus norvegicus [9] = test: Antiovulatory activity in Sprague-Dawley rat at 1.5 mg, sc administered at 12 pm on proestrous day relative to vehicle-treated control; format: functional; how it was run: as §2
Rattus norvegicus [10] = test: In vivo activation of LH-RH receptor in immature rat assessed as release of follicle-stimulating hormone relative to control; format: functional
How it was run: (§3)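 Immature male rats were injected sc with agonist, LH-RH or saline and followed over 0.25–4 h, with blood sampled at intervals. Serum LH was measured by double antibody radioimmunoassay and FSH by radioimmunoassay, against NIH-LH-S17 and NIAMD-rat-FSH-RP1 standards.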

Rattus norvegicus [11] = test: In vivo activation of LH-RH receptor in immature rat assessed as release of luteinizing hormone relative to control; format: functional; how it was run: as §3
Rattus norvegicus [12] = test: In vivo activation of LH-RH receptor in immature rat assessed as release of follicle-stimulating hormone in serum at 50 ng, sc measured over 4 hrs by radioimmunoassay; format: functional, organism-based; how it was run: as §3
Rattus norvegicus [13] = test: In vivo activation of LH-RH receptor in immature rat assessed as release of luteinizing hormone in serum at 50 ng, sc measured over 4 hrs by double antibody radioimmunoassay; format: functional, organism-based; how it was run: as §3

| Structure (SMILES) | inhibition (INH) (Rattus norvegicus [1]) | inhibition (INH) (Rattus norvegicus [2]) | inhibition (INH) (Rattus norvegicus [4]) | inhibition (INH) (Rattus norvegicus [5]) | inhibition (INH) (Rattus norvegicus [6]) | further results |
| --- | --- | --- | --- | --- | --- | --- |
| CC(C)C[C@H](NC(=O)[C@@H](Cc1ccccc1)NC(=O)[C@H](Cc1ccc(O)cc1)NC(=O)[C@H](CO)NC(=O)[C@@H](Cc1c[nH]c2ccccc12)NC(=O)[C@@H](Cc1ccccc1)NC(=O)[C@@H]1CCC(=O)N1)C(=O)N[C@@H](CCCNC(=N)N)C(=O)N1CCC[C@H]1C(=O)NCC(N)=O | 52% | 65% | 83% | 77% | 84% | inhibition (INH) (Rattus norvegicus [3]): 67% |
| CC(C)C[C@H](NC(=O)[C@@H](CCCCNC(=O)c1ccccc1)NC(=O)[C@H](Cc1ccc(O)cc1)NC(=O)[C@H](CO)NC(=O)[C@@H](Cc1c[nH]c2ccccc12)NC(=O)[C@@H](Cc1ccccc1)NC(=O)[C@@H]1CCC(=O)N1)C(=O)N[C@@H](CCCNC(=N)N)C(=O)N1CCC[C@H]1C(=O)NCC(N)=O | 0% | – | 11% | – | – | inhibition (INH) (Rattus norvegicus [7]): 40%; inhibition (INH) (Rattus norvegicus [8]): 76% |
| COc1ccc2c(c1)c(CC(=O)NCCCC[C@@H](NC(=O)[C@H](Cc1ccc(O)cc1)NC(=O)[C@H](CO)NC(=O)[C@@H](Cc1c[nH]c3ccccc13)NC(=O)[C@@H](Cc1ccccc1)NC(=O)[C@@H]1CCC(=O)N1)C(=O)N[C@@H](CC(C)C)C(=O)N[C@@H](CCCNC(=N)N)C(=O)N1CCC[C@H]1C(=O)NCC(N)=O)c(C)n2C(=O)c1ccc(Cl)cc1 | 0% | 0% | – | 0% | 7% | inhibition (INH) (Rattus norvegicus [9]): 0% |
| CC(C)C[C@H](NC(=O)[C@@H](CCCCNC(=O)[C@H](Cc1ccc(O)cc1)NC(=O)[C@H](CO)NC(=O)[C@@H](Cc1c[nH]c2ccccc12)NC(=O)[C@@H](Cc1ccccc1)NC(=O)[C@@H]1CCC(=O)N1)NC(=O)[C@H](Cc1ccc(O)cc1)NC(=O)[C@H](CO)NC(=O)[C@@H](Cc1c[nH]c2ccccc12)NC(=O)[C@@H](Cc1ccccc1)NC(=O)[C@@H]1CCC(=O)N1)C(=O)N[C@@H](CCCNC(=N)N)C(=O)N1CCC[C@H]1C(=O)NCC(N)=O | 47% | 43% | 73% | 41% | 62% | inhibition (INH) (Rattus norvegicus [3]): 50% |
| CC(C)C[C@H](NC(=O)[C@@H](CCCCN)NC(=O)[C@H](Cc1ccc(O)cc1)NC(=O)[C@H](CO)NC(=O)[C@@H](Cc1c[nH]c2ccccc12)NC(=O)[C@@H](Cc1ccccc1)NC(=O)[C@@H]1CCC(=O)N1)C(=O)N[C@@H](CCCNC(=N)N)C(=O)N1CCC[C@H]1C(=O)NCC(N)=O ([pGlu][dF][dW]SY[dK]LRPG-NH2) | 38% | 37% | 0% | 18% | 36% | – |
| CC(C)C[C@H](NC(=O)[C@@H](CCCCN)NC(=O)[C@H](Cc1ccc(O)cc1)NC(=O)[C@H](CO)NC(=O)[C@H](Cc1c[nH]c2ccccc12)NC(=O)[C@H](Cc1cnc[nH]1)NC(=O)[C@@H]1CCC(=O)N1)C(=O)N[C@@H](CCCNC(=N)N)C(=O)N1CCC[C@H]1C(=O)NCC(N)=O | – | – | – | – | – | Activity (Rattus norvegicus [10]): 300%; Activity (Rattus norvegicus [11]): 300% |
| CC(C)C[C@H](NC(=O)CNC(=O)[C@H](Cc1ccc(O)cc1)NC(=O)[C@H](CO)NC(=O)[C@H](Cc1c[nH]c2ccccc12)NC(=O)[C@H](Cc1cnc[nH]1)NC(=O)[C@@H]1CCC(=O)N1)C(=O)N[C@@H](CCCNC(=N)N)C(=O)N1CCC[C@H]1C(=O)NCC(N)=O | – | – | – | – | – | Activity (Rattus norvegicus [12]): Active; Activity (Rattus norvegicus [13]): Active |
| CC(=O)Oc1ccccc1C(=O)NCCCC[C@@H](NC(=O)[C@H](Cc1ccc(O)cc1)NC(=O)[C@H](CO)NC(=O)[C@@H](Cc1c[nH]c2ccccc12)NC(=O)[C@@H](Cc1ccccc1)NC(=O)[C@@H]1CCC(=O)N1)C(=O)N[C@@H](CC(C)C)C(=O)N[C@@H](CCCNC(=N)N)C(=O)N1CCC[C@H]1C(=O)NCC(N)=O | 18% | 23% | – | 13% | 57% | inhibition (INH) (Rattus norvegicus [9]): 11% |
